Source: ChEMBL document CHEMBL4002602, “Design, Synthesis of Novel, Potent, Selective, Orally Bioavailable Adenosine A2A Receptor Antagonists and Their Biological Evaluation” (J Med Chem, 2017)
Calls of active or inactive are those of the source. The rule behind the calls is not given here.

How the values were obtained:
[1] = Apparent permeability across apical to basolateral side in human Caco2 cells at 5 uM after 90 mins; format: ADME, cell-based; conditions: Caco-2
[2] = target: CYP3A (Homo sapiens, UniProt P08684+P20815+P24462+Q9HB55); assay: Inhibition of CYP3A in human liver microsomes at 5 to 25 uM using testosterone as substrate preincubated for 5 mins with substrate followed by NADPH addition measured after 10 mins by LC-MS/MS analysis; format: ADME; conditions: human liver microsomes, probe testosterone
[3] = target: T1, Adenosine receptor A1 (Homo sapiens) (UniProt P30542); assay: Antagonist activity at human adenosine A1 receptor expressed in HEK293 cell membranes assessed as decrease in CPA/forskolin-induced cAMP level at 30 uM pretreated for 15 mins followed by agonist addition for 15 mins and subsequent forskolin stimulation measured after 30 mins; format: functional, cell-based
T1 sequence (whole entry): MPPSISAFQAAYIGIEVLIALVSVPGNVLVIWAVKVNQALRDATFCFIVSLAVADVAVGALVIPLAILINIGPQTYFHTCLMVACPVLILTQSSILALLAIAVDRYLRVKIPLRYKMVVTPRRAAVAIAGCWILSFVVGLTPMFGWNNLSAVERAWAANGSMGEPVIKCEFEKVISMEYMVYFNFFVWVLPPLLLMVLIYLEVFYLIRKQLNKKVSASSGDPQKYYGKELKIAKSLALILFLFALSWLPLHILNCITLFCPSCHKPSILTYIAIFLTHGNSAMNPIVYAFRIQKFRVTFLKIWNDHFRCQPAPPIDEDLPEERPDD
Summary of the method: (§1)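 Whole HEK-A1 cells were seeded overnight and then pretreated with 1 U/ml ADA for 90 min at 37 °C and 5% CO2. Compound was added for 15 min, then 1 nM CPA for 15 min, then forskolin for 30 min, at room temperature in incomplete DMEM with ADA and 20 μM rolipram. cAMP was read by HTRF (620/665 nm). Compounds ran at 12 concentrations in triplicate, with 10 or 30 μM as the top concentration.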

[4] = Metabolic stability in rat hepatocytes assessed as parent compound remaining at 1 uM measured at 60 mins post dose by LC-MS/MS analysis; format: ADME, cell-based, Hepatocyte; conditions: read-out: Stability
[5] = Half-life in rat hepatocytes at 1 uM by LC-MS/MS analysis; format: ADME, cell-based, Hepatocyte
[6] = target: CYP2D6 (Homo sapiens, UniProt P10635); assay: Inhibition of CYP2D6 in human liver microsomes at 5 to 25 uM using dextromethorphan as substrate preincubated for 5 mins with substrate followed by NADPH addition measured after 10 mins by LC-MS/MS analysis; format: ADME; conditions: human liver microsomes, probe dextromethorphan
[7] = Protein binding in rat serum at 1 uM after 6 hrs by HT dialysis method; format: ADME, cell-free; conditions: read-out: PB (converted)
[8] = target: CYP1A2 (Homo sapiens, UniProt P05177); assay: Inhibition of CYP1A2 in human liver microsomes at 5 to 25 uM using phenacetin as substrate preincubated for 5 mins with substrate followed by NADPH addition measured after 10 mins by LC-MS/MS analysis; format: ADME; conditions: human liver microsomes, probe phenacetin
[9] = target: T2, Adenosine receptor A3 (Homo sapiens) (UniProt P0DMS8); assay: Displacement of [3H]-HEMADO from human adenosine A3 receptor expressed in HEK293 cell membranes at 30 uM measured after 90 mins
T2 sequence (whole entry): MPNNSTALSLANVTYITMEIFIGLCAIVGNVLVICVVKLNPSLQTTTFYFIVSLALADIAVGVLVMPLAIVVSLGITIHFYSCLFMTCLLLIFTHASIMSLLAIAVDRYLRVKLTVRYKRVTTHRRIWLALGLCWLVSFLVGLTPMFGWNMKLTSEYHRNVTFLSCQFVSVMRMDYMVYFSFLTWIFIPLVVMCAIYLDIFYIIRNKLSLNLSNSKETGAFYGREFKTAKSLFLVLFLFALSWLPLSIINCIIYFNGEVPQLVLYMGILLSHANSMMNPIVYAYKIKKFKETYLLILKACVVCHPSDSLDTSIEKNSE

[10] = target: Voltage-gated inwardly rectifying potassium channel KCNH2 (Homo sapiens, UniProt Q12809); assay: Inhibition of [3H]-astemizole binding to human ERG at 10 uM after 2 hrs by liquid scintillation counting method relative to control; conditions: 2 h, 10 µM
[11] = target: T3, Adenosine receptor A1 (Homo sapiens, UniProt P30542); assay: Antagonist activity at human adenosine A1 receptor expressed in HEK293 cell membranes assessed as decrease in CPA/forskolin-induced cAMP level pretreated for 15 mins followed by agonist addition for 15 mins and subsequent forskolin stimulation measured after 30 mins; format: functional, cell-based
T3 sequence (P30542 whole entry): T1 sequence (whole entry)
Summary of the method: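 HTRF cAMP assay in overnight-seeded HEK cells expressing human A1, A2A or A2B, pretreated with ADA 1 U/ml for 90 min at 37 °C. Cells were given compound at increasing concentrations for 15 min, then agonist at room temperature in incomplete DMEM with ADA: CPA 1 nM, 15 min (A1); CGS-21680 10 nM, 30 min (A2A); NECA 70 nM, 15 min (A2B). Rolipram 20 μM for A1 and A2A; forskolin 30 min for A1 only. 12 concentrations, triplicates; IC50/Ki by curve fitting.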

[12] = target: hERG (KCNH2) (Homo sapiens, UniProt Q12809); assay: Inhibition of [3H]-astemizole binding to human ERG at 3 uM after 2 hrs by liquid scintillation counting method relative to control; conditions: probe [3H]-astemizole
[13] = target: T1, Adenosine receptor A1 (Homo sapiens); assay: Antagonist activity at human adenosine A1 receptor expressed in HEK293 cell membranes assessed as decrease in CPA/forskolin-induced cAMP level at 10 uM pretreated for 15 mins followed by agonist addition for 15 mins and subsequent forskolin stimulation measured after 30 mins; format: functional, cell-based; summary of the method: as §1
[14] = Metabolic stability in rat hepatocytes at 1 uM after 3 to 30 mins by LC-MS/MS analysis; format: ADME, cell-based, Hepatocyte
[15] = system: Rattus norvegicus; assay: Neuroprotective activity in po dosed 6-OHDA-lesioned Wistar rat model of parkinson disease assessed as increase in L-DOPA induced contralateral rotations pretreated for 30 mins followed by benserazide addition and subsequent L-DOPA stimulation for 30 mins measured at 60 mins post dose; format: functional, organism-based
Summary of the method: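 Male Wistar rats (295–305 g) anesthetized with ketamine/xylazine and given desipramine 10 mg/kg i.p. 30 min before 6-OHDA lesioning. At two weeks, rats were screened with apomorphine 0.05 mg/kg i.p. and kept only if they made ≥100 rotations in 1 h. Compound (30 or 100 mg/kg p.o., in 1% Tween 80/0.5% MC) was given 30 min before benserazide. L-DOPA 4 mg/kg i.p. followed 30 min later. Contralateral rotations counted over 2 h; one-way ANOVA with Dunnett's test.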

[16] = AUC (0 to t) in Wistar rat brain at 10 mg/kg administered through oral gavage by LC/MS/MS analysis; format: ADME, organism-based
Summary of the method: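 Male Wistar rats (230 ± 15 g), fasted overnight, given an oral suspension (1% Tween 80, 0.5% NaCMC; 1 mg/mL, 10 mL/kg). Blood and brain were collected discretely at 0.5, 2, 4 and 8 h. Brain was washed in PBS pH 7.4, weighed and homogenized, then acetonitrile-precipitated with internal standard. LC/MS/MS against standards in blank brain homogenate; n=4.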

Sequence of CYP2D6 (P10635 whole entry): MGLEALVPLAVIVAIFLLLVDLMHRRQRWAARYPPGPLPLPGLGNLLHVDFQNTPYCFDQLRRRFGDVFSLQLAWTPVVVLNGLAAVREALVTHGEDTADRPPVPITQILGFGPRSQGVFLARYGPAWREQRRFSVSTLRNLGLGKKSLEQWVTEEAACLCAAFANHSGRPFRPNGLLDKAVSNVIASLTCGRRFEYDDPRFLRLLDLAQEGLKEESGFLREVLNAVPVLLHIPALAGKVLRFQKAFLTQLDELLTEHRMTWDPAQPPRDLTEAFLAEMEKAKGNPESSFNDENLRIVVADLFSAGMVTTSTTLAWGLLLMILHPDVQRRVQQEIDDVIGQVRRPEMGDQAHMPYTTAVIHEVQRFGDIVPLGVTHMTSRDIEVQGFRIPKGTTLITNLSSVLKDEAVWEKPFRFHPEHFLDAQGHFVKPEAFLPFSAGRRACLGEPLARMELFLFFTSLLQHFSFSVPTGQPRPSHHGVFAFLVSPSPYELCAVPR
Sequence of CYP1A2 (P05177 whole entry): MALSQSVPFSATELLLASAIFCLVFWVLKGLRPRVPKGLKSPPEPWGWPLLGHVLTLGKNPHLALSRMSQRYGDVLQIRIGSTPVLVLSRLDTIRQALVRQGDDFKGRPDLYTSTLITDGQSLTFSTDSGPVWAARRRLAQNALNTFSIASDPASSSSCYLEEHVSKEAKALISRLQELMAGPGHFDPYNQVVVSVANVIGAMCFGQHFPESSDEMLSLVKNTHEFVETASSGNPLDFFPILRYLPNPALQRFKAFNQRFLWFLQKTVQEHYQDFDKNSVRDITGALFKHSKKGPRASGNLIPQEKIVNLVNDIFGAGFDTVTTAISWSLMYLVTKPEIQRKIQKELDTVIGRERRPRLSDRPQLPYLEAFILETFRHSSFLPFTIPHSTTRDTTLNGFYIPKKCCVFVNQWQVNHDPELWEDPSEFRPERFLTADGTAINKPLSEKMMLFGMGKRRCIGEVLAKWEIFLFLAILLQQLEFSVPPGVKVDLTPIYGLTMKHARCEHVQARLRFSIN
Sequence of hERG (KCNH2) (Q12809 whole entry): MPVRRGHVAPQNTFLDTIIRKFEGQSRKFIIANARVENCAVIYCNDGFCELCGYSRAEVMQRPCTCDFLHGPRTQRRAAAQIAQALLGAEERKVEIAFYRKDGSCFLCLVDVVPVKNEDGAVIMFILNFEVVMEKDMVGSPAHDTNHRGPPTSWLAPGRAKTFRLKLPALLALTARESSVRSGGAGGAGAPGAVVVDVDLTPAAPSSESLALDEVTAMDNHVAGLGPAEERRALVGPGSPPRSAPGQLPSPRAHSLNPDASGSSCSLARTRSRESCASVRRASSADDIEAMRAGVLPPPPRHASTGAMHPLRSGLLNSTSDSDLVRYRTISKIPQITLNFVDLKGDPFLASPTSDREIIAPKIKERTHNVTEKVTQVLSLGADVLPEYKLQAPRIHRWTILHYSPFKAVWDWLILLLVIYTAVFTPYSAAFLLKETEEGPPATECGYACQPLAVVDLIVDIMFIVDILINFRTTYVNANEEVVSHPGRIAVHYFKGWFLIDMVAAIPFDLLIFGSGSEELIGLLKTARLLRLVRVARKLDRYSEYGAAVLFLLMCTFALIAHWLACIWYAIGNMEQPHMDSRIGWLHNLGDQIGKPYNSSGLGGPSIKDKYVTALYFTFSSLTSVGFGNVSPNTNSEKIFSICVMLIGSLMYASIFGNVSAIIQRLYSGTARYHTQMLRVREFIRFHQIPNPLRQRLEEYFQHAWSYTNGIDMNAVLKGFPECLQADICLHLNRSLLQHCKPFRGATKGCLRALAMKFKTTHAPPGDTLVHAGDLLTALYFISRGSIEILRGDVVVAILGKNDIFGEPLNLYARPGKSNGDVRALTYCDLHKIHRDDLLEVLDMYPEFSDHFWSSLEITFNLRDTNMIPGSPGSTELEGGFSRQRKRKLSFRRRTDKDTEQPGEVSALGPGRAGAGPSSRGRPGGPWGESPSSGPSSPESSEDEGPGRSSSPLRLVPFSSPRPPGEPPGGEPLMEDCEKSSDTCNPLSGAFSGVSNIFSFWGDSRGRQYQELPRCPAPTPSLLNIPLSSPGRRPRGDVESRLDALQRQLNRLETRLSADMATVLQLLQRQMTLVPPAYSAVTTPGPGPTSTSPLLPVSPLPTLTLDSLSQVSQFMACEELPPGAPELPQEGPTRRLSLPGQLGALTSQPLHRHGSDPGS
Sequence of Voltage-gated inwardly rectifying potassium channel KCNH2 (Q12809 whole entry): as above

SMILES	Papp A→B at 1.5 h, 5 µM [1] [×10⁻⁶ cm/s]	IC50 at 10 min [2] [µM]	Activity [3]	remaining at 1 h, 1 µM [4] [%]	half-life at 1 µM [5] [h]	IC50 at 10 min [6] [µM]	fraction unbound at 6 h, 1 µM [7]	IC50 at 10 min [8] [µM]	Activity [9]	inhibition at 2 h, 3 µM [12] [%]	Activity [13]	further results
COc1ccc(N2CCOCC2)c2sc(NC(=O)C3(C)CCC(C)(O)CC3)nc12 (configuration not stated)	12.2	> 25	inactive	88	> 1	> 25	0.13	> 25	inactive			inhibition (INH) [10]: Not Active
COc1ccc(N2CCOCC2)c2sc(NC(=O)C(C)(C)Oc3ccc(F)cc3)nc12										< 5		Ki [11]: 2 µM
COc1ccc(N2CCOCC2)c2sc(NC(=O)C(C)(C)Oc3ccc(F)c(F)c3)nc12										< 5	inactive	
COc1cnc(N2CCOCC2)c2sc(NC(=O)C(C)(C)Oc3ccc(F)cc3)nc12											inactive	Stability [14]: Stable
CCN(CC)C1CCC(C)(C(=O)Nc2nc3c(OC)ccc(N4CCOCC4)c3s2)CC1 (configuration not stated)	3.7	> 50	inactive	89	> 1	> 50	0.24	> 50	inactive			Activity [15]: Dose-dependent effect; AUC(0-t) [16]: 1.1 µM·h
